# Results collected from several papers.
# Each line is one published result; the experiments were not run side by side.
# Cell line: HOP-62
# Effect on: cell growth or viability
Structure (SMILES),test,setting,quantity,value
O=C1Nc2ccccc2C1=NNc1nnc2n1N=C(c1ccccc1)CS2,SRB,10 µM,inhibition,54%
COc1cccc2c1C(=O)c1c(O)c3c(c(O)c1C2=O)C[C@@](O)(C(=O)CO)C[C@@H]3O[C@H]1C[C@H](N)[C@H](O)[C@H](C)O1,SRB,"10 µg/mL, 48 h",inhibition,98.9%
COc1ccc(-c2ccc(-c3ccc(C(=N)N)nc3)s2)cc1,SRB,,GI50,1.8 µM
O=C1NC(=NCc2cccs2)S/C1=C\c1ccc2ncccc2c1,,,IC50,> 10 µM
COc1cccc(Oc2ccccc2NC(=O)CNC(=O)c2cccc3ccccc23)c1,SRB,48 h,GI50,0.302 µM
COc1ccc(C(=O)/C=C/c2c(F)cccc2Cl)cc1S(N)(=O)=O,SRB,48 h,GI50,3 µM
CCCCc1n(Cc2ccc3ccccc3n2)cc[n+]1Cc1ccc2ccccc2n1,SRB,,TGI,12 µM
O=C1NCCc2[nH]c(-c3ccncc3)cc21,,,IC50,9.94 µM
c1ccc2cc(Cn3cc[n+](Cc4ccc5ccccc5c4)c3)ccc2c1,SRB,,TGI,17 µM
COc1ccc(-c2ccc(-c3ccc(C(=N)N)nc3)s2)cc1Cl,SRB,,GI50,1.9 µM
CCCc1n(Cc2ccc3ccccc3n2)cc[n+]1Cc1ccc2ccccc2n1,SRB,,TGI,19.4 µM
COc1ccc(C(=O)/C=C/c2cccc3ccccc23)cc1S(N)(=O)=O,SRB,10 µM,inhibition,82%
